Screens (PubChem)
Most compounds without a hit are left out; they make up all but 3.5% or so of the library.
MrgX1 ag: agonists of human MrgX1 receptor, primary screen, HEK293 cells, Fluo-4 calcium flux. Mas-related G-protein coupled receptor member X1 (Homo sapiens), Q96LB2. Fluo-4 calcium fluorescence, agonist mode; stronger effect = higher value. B-score at 10 µM. 0.44% of 310,000 active;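 active means calcium response B-score plate-corrected fluorescence ratio at least 3 library SD, with starting fluorescence B-score inside 5 SD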
Target sequence (Q96LB2 whole entry, looked up): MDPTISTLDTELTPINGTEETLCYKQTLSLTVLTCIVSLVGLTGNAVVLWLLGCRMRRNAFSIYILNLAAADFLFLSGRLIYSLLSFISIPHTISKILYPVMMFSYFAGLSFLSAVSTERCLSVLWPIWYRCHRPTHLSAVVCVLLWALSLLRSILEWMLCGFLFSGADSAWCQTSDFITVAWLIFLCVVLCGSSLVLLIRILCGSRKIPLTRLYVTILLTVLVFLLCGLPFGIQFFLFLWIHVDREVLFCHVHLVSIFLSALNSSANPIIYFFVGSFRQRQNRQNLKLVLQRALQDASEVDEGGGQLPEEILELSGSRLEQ
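Material: MrgX1-expressing HEK293 cells; input: 15,000 cells per well; doses: test compound given as first of three sequential additions; schedule: overnight plating before 1 h dye loading; technique: Fluo-4 NW calcium-flux fluorescence, kinetic read; evaluation: baseline-normalised fluorescence change ratio, B-scored; control set: plate-wise positive and negative controls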
MrgX1 allo act: positive allosteric modulators of MrgX1, primary screen, HEK293 cells, Fluo-4 calcium flux | Mas-related G-protein coupled receptor member X1 (Homo sapiens), Q96LB2 | FDSS; stronger effect = higher value | B-score at 10 µM | 0.63% of 310,000 active;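 active means plate-corrected calcium response at least 3 library SD above typical, normal starting fluorescence, not activating the receptor alone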;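 further: compound read alongside a low EC10 to EC30 dose of BAM8-22 agonist; peak minus trough fluorescence over baseline measured at the second addition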
MrgX1 antagonist: antagonists of human MrgX1 receptor, primary screen, HEK293 cells, Fluo-4 calcium flux | BAM8-22 antagonism; stronger effect = lower value | 1.3% of 310,000 active | B-score at 10 µM;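 active means calcium-response B-score plate-corrected more than 3 library SD below zero, starting fluorescence within 5 deviations, no agonist response on first addition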;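 further: peak minus trough fluorescence over baseline after final BAM8-22 challenge near maximal dose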
RGS4 act: RGS4 potentiators or activators, primary screen, cell-based, HEK293 M3R inducible RGS4, calcium flux. carbachol calcium flux Fluo4; stronger effect = lower value. B-score at 10 µM. 0.92% of 310,000 active. AID 463111, 2010;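 active means B-score of the integrated calcium signal more than 4 SD below the library mean, with starting fluorescence not abnormally high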;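 further: negative B-score means reduced calcium response which marks RGS4 activation or potentiation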
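test system = M3R-expressing HEK293 line, RGS4 induced by doxycycline | probe or stimulus = carbachol at ECmax as muscarinic agonist stimulus | timing = dye loading 30 min 37 °C, buffer rest 30 min RT | signal = calcium dye Fluo4 fluorescence | evaluation = B score from integrated fluorescence ratio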
RGS4 inh: RGS4 inhibitors, primary screen, cell-based, HEK293 M3R inducible RGS4, calcium flux; Regulator of G-protein signaling 4 (Homo sapiens), P49798; Fluo-4 calcium flux; stronger effect = higher value; triggered by carbachol at its EC20; B-score at 10 µM; 0.45% of 310,000 active; AID 463165, 2010;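 active means B-score, a plate-corrected calcium signal, over three deviations above library mean, with baseline fluorescence within five deviations of library mean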;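 further: RGS4 expression induced by doxycycline in cells with stable M3 receptor; B-score is computed from the integrated fluorescence ratio over baseline after carbachol; higher B-score means a larger calcium signal and so more RGS4 inhibition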
Target sequence (P49798 whole entry, looked up): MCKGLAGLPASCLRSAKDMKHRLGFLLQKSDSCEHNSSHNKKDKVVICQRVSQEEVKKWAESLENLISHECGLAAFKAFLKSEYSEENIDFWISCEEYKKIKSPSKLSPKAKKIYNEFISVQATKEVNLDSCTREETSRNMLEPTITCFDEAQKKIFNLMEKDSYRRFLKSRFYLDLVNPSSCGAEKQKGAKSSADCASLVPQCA
* hit, by the source's call; i = inactive; / = no result given.

SMILES	MrgX1 ag	MrgX1 allo act	MrgX1 antagonist	RGS4 act	RGS4 inh
CCc1ccc(C2=CC(c3cc(Br)ccc3F)n3ncnc3N2)cc1 (stereo unspecified)	i	11*	i	/	/
Cc1ccc(-c2c[n+](CC(=O)N3c4ccccc4Sc4ccccc43)c3n2CCC3)cc1	i	i	i	-8.9*	i
Clc1ccc(CSc2nnc(-c3sccc3-n3cccc3)o2)cc1	i	i	-4.8*	i	i
CCCCCCCCC[n+]1cccc2c3ccccc3ccc21	i	i	i	-8.6*	i
C=CCOc1ccccc1CN1CCN(CCc2ccccc2)C(CCO)C1 (stereo unspecified)	i	i	i	i	i
CC1(C)CC(=O)C2=C(C1)OC(N)=C(C#N)C2C#Cc1ccccc1 (stereo unspecified)	53*	i	i	i	i
COC(=O)c1cccc(-c2ccc(/C=N/N3C(=O)C4C5C=CC(C6CC56)C4C3=O)o2)c1 (stereo unspecified)	i	i	i	-9.9*	i
O=[N+]([O-])c1ccc(Oc2cccc(Br)c2)c2ccncc12	i	7.9*	i	i	i
O=C1C(Cl)=C(NC2CCCCC2)C(=O)N1c1ccc(Cl)cc1	i	15*	i	i	i
C/C(=N\NC(=O)c1nnn(-c2nonc2N)c1CN1CCCCCC1)c1ccc(Br)cc1	i	i	i	i	i
Nc1nonc1-c1nc2ccccc2n1CC(=O)O	i	i	i	i	i
C=CCOCC(O)Cn1c(N2CCCC2)nc2c1c(=O)[nH]c(=O)n2C (stereo unspecified)	i	i	i	i	i
CNC(=O)COC(=O)/C=C/c1cccc(F)c1	i	i	i	i	i
O=C(ON=C1CCN(S(=O)(=O)c2ccccc2)CC1)c1ccc(F)cc1	i	i	-6.1*	i	i
O=[N+]([O-])c1cccc(-c2csc(N/N=C/c3cccc(O)c3)n2)c1	i	i	i	i	i
Cc1ccc(S(=O)(=O)N2CCC(=O)N(C(COCc3ccc(C(F)(F)F)cc3)Cc3ccccc3)CC2)cc1 (stereo unspecified)	i	i	i	-7.3*	i
CCN(Cc1ccncc1)C(=O)CSc1ccc2ccccc2c1	i	i	i	i	i
CCCN(CCC)CCCNC(=O)C1CCC(CNS(=O)(=O)c2cccc3nsnc23)CC1 (stereo unspecified)	i	i	i	i	i
COCCn1c(=NC(=O)/C=C/c2ccccc2)sc2cc(NC(C)=O)ccc21	i	i	-4.9*	i	i
COc1cc(/C=C(\C#N)C(=O)NCCc2ccccc2)cc(OC)c1O	i	7.3*	i	i	i
CCCCC(CC)C(=O)Nc1ncc([N+](=O)[O-])s1 (stereo unspecified)	i	7.4*	i	i	i
O=S(=O)(Nc1cccc(-c2cn3c(n2)SCC3)c1)c1ccccc1	i	i	i	i	i
CC(NCC(=O)Nc1cc(S(=O)(=O)N2CCOCC2)ccc1Cl)c1ccc(Cl)cc1Cl (stereo unspecified)	i	i	-7.3*	i	i
O=C(Nc1ccncc1)C1CCC(CNS(=O)(=O)c2cccc3nsnc23)CC1 (stereo unspecified)	i	i	i	i	i
Cc1ccccc1C(=O)N1CCN(CCNC(=O)C(=O)Nc2ccc(Br)cc2)CC1	i	i	i	i	i
SMILES	MrgX1 ag	MrgX1 allo act	MrgX1 antagonist	RGS4 act	RGS4 inh
CCOC(=O)CC1C(=O)NCCN1C(=O)c1ccc(Cl)c(Cl)c1 (stereo unspecified)	i	i	i	i	i
Cc1ccc(CC(=O)N2CC(C)OC(C)C2)cc1 (stereo unspecified)	i	i	i	i	i
COc1ccc(/C=C2\Oc3cc(OCC(N)=O)ccc3C2=O)cc1OC	i	i	-5.4*	-8.2*	i
O=c1c2c(nc3n1CCCCC3)sc1c(O)c(Br)ccc12	i	i	-5.4*	i	i
CN1CCN(c2cc(C(F)(F)F)nc3ccc(F)cc23)CC1	i	i	i	i	i
CCOC(=O)C1CCN(C(=O)Nc2ccc3nc(-c4ccco4)c(-c4ccco4)nc3c2)CC1	i	i	-5*	i	i
Cc1ccc(C2=CC(c3ccccc3)n3ncnc3N2)cc1 (stereo unspecified)	i	i	i	i	i
CC(C)(C)C(=O)/C(=C\c1ccc([N+](=O)[O-])cc1)n1cncn1	34*	i	i	i	14*
O=C(Nc1ccccc1)N(Cc1ccccc1)Cc1ccccc1	i	i	i	i	i
CC(C)N1CCc2c(sc(NC(=O)c3cc(-c4cccs4)nc4ccccc34)c2C(N)=O)C1	i	i	i	-11*	i
CC(C)OC(=O)c1cc2c(ccn2C)n1CC(=O)N(Cc1ccccc1)c1ccc(F)cc1	i	i	i	i	i
COc1ccccc1NS(=O)(=O)c1ccc(O)c(C(=O)OCc2cccc([N+](=O)[O-])c2)c1	i	i	-6.5*	i	i
Cc1ccc(OCc2cc(C(=O)N3CCC(c4ccccc4Cl)C3)no2)cc1C (stereo unspecified)	i	i	i	i	i
Cc1ccc(CNC(=O)C2CCN(c3nc(C)cc(C)n3)CC2)cc1	i	i	i	i	i
CCOC(=O)c1sc2nc(C)nc(N3CCCCC3C)c2c1C (stereo unspecified)	i	i	i	-7.3*	i
O=C(NCc1ccccc1Cl)c1cnc2n(c1=O)CCS2	i	i	-4.7*	i	i
CCCN1C2CCCC1CC(NC(=O)NC1CCCCC1)C2 (stereo unspecified)	i	i	i	i	i
CCOC(=O)c1c(CN(C)C)n(-c2ccc(C)cc2)c2cc(Br)c(O)cc12	i	i	i	i	i
Cc1ccc(NC(=O)C(=O)NCc2ccncc2)cc1	i	i	i	i	i
Cc1sc(NC(=O)c2ccco2)c(C(c2cccnc2)N2CCC(C)CC2)c1C (stereo unspecified)	i	i	i	-7.9*	i
O=c1[nH]c2cccc(F)c2n2cccc12	i	i	i	i	i
O=C(NNS(=O)(=O)c1cc(Cl)c(Cl)cc1Cl)c1cccnc1	i	i	-9.2*	i	i
CC(C)[C@H](NS(=O)(=O)c1ccccc1)C(=O)OCC(=O)Nc1ccccc1Sc1ccccc1	i	i	-6.4*	i	i
